The record followed here is PMC5508980 (Molecular nutrition & food research, 2017).

Structures are written as SMILES. Where a name gives a salt, the structure may show the parent alone.

Common to all, as to assay type: biochemical
For test [1], the target named is recombinant HDAC1 (Homo sapiens, UniProt Q13547). As to the kind of experiment: Recombinant HDAC activity assay. The settings on record: for remaining activity at 50 µM: 2 h, read-out: % HDAC activity, Class I HDACs, 1.
Test [2] addresses recombinant HDAC3 (Homo sapiens, UniProt O15379). The experiment in a line: Recombinant HDAC activity assay. The settings on record: for remaining activity at 50 µM: 2 h, read-out: % HDAC activity, Class I HDACs, 3.
The target in test [3] is T1, recombinant HDAC10 (Homo sapiens, UniProt Q969S8).
T1 sequence (Q969S8 1-669): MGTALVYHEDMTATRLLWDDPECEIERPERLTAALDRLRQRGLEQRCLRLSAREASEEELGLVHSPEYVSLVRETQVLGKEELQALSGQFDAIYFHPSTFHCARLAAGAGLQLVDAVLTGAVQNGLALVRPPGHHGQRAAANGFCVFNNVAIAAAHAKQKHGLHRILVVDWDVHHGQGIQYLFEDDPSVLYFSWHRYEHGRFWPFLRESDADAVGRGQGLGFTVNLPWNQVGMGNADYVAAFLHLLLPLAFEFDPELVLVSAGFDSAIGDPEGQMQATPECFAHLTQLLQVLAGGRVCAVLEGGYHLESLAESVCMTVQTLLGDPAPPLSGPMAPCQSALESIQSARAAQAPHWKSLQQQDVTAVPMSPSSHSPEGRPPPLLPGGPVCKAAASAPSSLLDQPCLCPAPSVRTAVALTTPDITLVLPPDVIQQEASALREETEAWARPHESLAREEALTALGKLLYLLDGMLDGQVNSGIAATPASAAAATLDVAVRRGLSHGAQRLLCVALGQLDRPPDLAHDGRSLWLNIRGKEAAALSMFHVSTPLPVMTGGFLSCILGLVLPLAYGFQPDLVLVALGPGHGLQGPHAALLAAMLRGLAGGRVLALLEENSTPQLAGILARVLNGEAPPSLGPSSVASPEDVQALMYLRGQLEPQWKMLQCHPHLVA
The experiment in a line: Recombinant HDAC activity assay. The note with it: 2 h, read-out: % HDAC activity, Class IIb HDACs, 10.

For test [4], the target named is T2, recombinant HDAC8 (Homo sapiens, UniProt Q9BY41).
T2 sequence (Q9BY41 1-377): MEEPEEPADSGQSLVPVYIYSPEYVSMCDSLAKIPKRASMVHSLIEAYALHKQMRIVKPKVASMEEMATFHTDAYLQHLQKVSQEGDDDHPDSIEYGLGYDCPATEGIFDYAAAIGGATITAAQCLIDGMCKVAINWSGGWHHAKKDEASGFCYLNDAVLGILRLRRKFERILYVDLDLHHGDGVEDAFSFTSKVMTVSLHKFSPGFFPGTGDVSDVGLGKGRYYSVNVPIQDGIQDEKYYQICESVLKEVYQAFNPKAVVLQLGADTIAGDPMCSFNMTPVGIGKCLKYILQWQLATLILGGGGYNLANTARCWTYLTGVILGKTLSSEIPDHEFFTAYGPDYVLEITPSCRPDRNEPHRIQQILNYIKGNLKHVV
As to the kind of experiment: Recombinant HDAC activity assay. The note with it: for remaining activity at 50 µM: 2 h, read-out: % HDAC activity, Class I HDACs, 8.

The target of test [5] is recombinant HDAC2 (Homo sapiens, UniProt Q92769). The experiment in a line: Recombinant HDAC activity assay. The settings on record: for remaining activity at 50 µM: 2 h, read-out: % HDAC activity, Class I HDACs, 2.
Chain of recombinant HDAC2 (Q92769 whole entry): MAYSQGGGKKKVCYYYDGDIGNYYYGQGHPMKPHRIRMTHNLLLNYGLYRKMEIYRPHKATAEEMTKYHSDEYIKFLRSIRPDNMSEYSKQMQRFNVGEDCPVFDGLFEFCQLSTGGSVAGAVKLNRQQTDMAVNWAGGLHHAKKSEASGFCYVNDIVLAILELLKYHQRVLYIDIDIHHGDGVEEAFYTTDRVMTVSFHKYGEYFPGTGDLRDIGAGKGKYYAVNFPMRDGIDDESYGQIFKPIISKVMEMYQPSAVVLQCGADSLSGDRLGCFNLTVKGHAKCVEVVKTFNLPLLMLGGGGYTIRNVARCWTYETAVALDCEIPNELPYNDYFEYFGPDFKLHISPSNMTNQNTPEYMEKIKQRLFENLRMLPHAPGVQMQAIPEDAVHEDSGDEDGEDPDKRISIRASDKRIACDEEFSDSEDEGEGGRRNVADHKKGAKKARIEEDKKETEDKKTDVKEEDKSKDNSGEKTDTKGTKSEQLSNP
Test [6] concerns the target T3, recombinant HDAC7 (Homo sapiens, UniProt Q8WUI4).
T3 sequence (Q8WUI4 1-952): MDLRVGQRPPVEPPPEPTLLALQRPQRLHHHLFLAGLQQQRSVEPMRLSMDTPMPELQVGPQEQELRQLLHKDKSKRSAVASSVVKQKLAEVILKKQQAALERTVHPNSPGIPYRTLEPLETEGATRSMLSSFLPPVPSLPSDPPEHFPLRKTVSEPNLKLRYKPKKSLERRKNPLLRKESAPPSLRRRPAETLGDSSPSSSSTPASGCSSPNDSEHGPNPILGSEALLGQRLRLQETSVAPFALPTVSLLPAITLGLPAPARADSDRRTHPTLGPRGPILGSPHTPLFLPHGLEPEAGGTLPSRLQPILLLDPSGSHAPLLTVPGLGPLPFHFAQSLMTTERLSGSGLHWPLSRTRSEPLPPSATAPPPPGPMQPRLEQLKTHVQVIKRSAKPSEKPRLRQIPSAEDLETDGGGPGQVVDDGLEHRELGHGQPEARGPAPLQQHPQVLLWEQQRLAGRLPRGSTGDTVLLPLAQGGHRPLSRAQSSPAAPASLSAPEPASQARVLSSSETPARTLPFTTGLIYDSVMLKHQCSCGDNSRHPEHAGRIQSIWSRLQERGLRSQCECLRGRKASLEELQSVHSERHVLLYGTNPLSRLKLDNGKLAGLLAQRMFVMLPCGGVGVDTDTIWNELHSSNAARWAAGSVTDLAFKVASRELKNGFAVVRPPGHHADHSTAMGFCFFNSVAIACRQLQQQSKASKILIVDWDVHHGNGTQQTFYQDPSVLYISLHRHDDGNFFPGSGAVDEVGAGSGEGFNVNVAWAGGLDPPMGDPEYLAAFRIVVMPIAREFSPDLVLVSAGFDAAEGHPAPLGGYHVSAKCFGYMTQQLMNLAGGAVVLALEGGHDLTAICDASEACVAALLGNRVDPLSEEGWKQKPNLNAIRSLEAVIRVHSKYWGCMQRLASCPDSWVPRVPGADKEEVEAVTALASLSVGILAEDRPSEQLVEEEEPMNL
As to the kind of experiment: Recombinant HDAC activity assay. The settings on record: for % HDAC activity, Class IIa HDACs, 7: recombinant protein incubated with 50 µM compound, 2 hrs.

Test [7] deals with T4, recombinant HDAC6 (Homo sapiens, UniProt Q9UBN7).
T4 sequence (Q9UBN7 1-1215): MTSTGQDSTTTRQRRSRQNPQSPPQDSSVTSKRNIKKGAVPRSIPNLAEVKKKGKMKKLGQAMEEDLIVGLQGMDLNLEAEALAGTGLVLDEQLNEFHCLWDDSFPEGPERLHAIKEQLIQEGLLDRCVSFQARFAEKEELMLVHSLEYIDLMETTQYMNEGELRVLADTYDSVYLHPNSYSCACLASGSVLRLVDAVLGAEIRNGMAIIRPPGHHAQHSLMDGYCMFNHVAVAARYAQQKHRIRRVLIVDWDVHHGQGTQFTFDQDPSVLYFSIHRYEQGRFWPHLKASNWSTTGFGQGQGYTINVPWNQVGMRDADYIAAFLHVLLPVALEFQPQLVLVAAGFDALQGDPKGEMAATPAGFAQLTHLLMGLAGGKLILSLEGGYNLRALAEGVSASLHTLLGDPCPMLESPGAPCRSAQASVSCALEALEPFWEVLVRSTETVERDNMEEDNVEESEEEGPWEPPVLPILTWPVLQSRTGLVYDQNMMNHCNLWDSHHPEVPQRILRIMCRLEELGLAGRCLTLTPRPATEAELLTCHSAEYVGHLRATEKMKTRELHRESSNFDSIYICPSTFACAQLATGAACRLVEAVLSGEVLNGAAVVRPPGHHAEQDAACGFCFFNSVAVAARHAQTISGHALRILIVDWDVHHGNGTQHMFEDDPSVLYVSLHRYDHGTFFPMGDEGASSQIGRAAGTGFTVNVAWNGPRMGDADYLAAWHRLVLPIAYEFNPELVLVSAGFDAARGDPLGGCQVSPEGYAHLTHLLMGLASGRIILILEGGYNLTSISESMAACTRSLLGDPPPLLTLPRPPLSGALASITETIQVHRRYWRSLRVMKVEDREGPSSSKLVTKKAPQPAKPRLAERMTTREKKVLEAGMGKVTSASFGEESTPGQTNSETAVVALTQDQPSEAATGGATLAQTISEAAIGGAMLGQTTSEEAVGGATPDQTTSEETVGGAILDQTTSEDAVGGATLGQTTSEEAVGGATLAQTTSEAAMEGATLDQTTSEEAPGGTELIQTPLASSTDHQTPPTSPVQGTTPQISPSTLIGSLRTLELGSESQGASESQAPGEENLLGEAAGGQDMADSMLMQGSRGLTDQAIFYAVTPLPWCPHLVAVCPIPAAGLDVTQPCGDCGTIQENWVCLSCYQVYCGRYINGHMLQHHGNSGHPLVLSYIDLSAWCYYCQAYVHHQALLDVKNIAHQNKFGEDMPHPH
The experiment in a line: Recombinant HDAC activity assay. The note with it: 2 h, read-out: % HDAC activity, Class IIb HDACs, 6.

Test [8] has as its target recombinant HDAC9 (Homo sapiens, UniProt Q9UKV0). As to the kind of experiment: Recombinant HDAC activity assay. The note with it: for remaining activity at 50 µM: 2 h, read-out: % HDAC activity, Class IIa HDACs, 9.
Test [9] concerns the target recombinant HDAC5 (Homo sapiens, UniProt Q9UQL6). The experiment in a line: Recombinant HDAC activity assay. The note with it: for remaining activity at 50 µM: 2 h, read-out: % HDAC activity, Class IIa HDACs, 5.
In test [10] the test system is HDAC activity in bovine cardiac tissue. The experiment in a line: Natural product library screen with class-selective HDAC substrates. The note with it: 2 hours treatment. In short, it runs like this: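 The screen covered 131 natural compounds against bovine cardiac tissue lysate at 30 µg protein/well in PBS (pH 7.4 lysis buffer with Triton X-100 and NaCl). Test compound for 2 h, then separate class I, IIa or IIb fluorogenic acyl-lysine-AMC substrates for 2 h at 37 °C. Developer (Triton X-100, 3 µM TSA, 0.75 mg/ml trypsin) for 20 min; fluorescence read at 360/460 nm.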

Where [11] appears, read: recombinant protein incubated with 50 µM compound, 2 hrs.

Chain of recombinant HDAC5 (Q9UQL6 whole entry): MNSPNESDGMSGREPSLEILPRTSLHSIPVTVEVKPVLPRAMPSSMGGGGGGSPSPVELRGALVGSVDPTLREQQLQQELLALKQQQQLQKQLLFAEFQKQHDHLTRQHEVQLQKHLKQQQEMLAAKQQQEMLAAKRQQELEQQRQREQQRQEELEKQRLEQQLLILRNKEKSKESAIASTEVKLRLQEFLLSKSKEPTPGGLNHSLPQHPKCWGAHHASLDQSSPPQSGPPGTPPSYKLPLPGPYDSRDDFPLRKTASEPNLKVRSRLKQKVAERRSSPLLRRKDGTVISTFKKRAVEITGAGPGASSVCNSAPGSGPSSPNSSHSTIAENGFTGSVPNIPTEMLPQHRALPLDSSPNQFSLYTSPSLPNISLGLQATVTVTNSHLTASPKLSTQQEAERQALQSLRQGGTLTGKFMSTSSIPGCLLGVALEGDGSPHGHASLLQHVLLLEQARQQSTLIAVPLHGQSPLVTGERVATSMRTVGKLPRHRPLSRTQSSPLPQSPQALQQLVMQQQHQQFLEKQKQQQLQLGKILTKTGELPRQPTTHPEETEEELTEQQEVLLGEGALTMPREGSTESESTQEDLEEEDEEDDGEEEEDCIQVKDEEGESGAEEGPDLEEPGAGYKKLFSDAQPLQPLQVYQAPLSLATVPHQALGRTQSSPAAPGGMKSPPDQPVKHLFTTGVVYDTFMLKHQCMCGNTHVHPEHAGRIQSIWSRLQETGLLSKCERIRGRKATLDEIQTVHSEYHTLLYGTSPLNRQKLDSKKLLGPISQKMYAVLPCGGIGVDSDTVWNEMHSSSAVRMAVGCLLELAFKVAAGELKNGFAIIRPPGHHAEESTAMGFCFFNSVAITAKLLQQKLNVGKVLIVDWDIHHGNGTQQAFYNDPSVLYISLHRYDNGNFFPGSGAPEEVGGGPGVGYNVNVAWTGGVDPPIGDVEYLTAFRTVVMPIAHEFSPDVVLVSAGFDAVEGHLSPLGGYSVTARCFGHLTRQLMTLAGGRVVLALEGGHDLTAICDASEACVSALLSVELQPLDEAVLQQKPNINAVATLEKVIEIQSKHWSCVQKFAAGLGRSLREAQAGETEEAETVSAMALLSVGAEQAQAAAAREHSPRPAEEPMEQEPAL
Chain of recombinant HDAC9 (Q9UKV0 whole entry): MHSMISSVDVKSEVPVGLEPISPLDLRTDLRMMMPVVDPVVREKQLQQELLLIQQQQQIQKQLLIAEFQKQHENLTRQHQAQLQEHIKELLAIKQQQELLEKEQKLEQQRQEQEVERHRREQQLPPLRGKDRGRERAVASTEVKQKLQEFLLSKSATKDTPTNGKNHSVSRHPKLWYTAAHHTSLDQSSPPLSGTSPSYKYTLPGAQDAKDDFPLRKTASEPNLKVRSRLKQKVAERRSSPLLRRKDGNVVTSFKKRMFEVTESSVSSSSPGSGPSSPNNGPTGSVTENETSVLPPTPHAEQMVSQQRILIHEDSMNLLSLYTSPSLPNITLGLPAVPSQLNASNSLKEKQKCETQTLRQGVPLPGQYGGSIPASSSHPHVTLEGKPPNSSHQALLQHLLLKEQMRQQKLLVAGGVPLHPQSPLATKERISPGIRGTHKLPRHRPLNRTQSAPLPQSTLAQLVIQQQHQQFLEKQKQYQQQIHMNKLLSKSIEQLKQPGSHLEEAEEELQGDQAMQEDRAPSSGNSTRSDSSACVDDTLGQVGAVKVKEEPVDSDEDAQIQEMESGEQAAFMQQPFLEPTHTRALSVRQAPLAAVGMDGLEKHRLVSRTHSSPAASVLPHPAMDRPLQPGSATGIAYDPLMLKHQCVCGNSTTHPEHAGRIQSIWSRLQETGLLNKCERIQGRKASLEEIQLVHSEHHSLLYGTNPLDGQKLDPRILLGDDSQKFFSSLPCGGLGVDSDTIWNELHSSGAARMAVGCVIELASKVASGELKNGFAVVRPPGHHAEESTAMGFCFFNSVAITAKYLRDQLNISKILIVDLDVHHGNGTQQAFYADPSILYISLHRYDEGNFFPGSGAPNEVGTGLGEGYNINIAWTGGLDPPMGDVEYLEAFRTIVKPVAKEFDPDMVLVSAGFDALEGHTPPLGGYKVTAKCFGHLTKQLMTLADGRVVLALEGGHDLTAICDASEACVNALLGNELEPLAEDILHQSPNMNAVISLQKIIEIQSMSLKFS
Chain of recombinant HDAC1 (Q13547 whole entry): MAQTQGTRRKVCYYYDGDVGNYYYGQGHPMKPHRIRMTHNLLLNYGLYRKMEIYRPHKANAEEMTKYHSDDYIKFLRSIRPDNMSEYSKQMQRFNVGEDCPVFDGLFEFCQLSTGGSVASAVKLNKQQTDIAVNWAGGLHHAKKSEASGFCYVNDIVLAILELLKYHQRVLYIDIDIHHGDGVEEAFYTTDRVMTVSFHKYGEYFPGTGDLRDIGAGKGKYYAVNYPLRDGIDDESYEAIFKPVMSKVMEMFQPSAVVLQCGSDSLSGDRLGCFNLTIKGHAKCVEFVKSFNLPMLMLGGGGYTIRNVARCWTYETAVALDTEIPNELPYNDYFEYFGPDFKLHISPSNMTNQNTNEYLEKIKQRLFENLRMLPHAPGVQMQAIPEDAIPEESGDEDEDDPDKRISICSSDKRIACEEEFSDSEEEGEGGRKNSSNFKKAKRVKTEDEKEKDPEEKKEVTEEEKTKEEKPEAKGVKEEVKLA
Chain of recombinant HDAC3 (O15379 whole entry): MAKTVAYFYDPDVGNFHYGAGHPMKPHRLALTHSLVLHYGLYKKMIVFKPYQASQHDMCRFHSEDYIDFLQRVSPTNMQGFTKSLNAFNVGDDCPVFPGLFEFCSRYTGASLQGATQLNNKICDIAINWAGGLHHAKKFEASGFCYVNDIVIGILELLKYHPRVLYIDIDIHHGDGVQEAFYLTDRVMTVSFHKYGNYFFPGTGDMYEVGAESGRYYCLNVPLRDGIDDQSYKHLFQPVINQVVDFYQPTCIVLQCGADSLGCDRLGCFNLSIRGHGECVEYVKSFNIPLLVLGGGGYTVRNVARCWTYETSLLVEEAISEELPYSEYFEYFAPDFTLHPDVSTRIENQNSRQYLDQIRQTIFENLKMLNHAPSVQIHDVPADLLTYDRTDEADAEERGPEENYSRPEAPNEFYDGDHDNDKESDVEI
Chain of recombinant HDAC3 (Q9Y618 395-489 partner limits assumed): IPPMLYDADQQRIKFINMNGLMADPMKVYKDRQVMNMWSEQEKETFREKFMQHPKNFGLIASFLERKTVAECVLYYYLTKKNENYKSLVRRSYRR

Regarding `O=C1Nc2ccccc2/C1=C1/Nc2ccccc2C1=O` [Indirubin], the remaining activity at 50 µM in [1] turned out to be 61.5%; in test [2] it was 56.6%; in test [3] it was 67%; in [4] it was 58.4%; in test [5] it was 58.7%; in test [7], 65.7%. The “% HDAC activity, Class IIa HDACs, 7” value in test [6] is reported as “-”.

For the compound `O.O=c1c(O)c(-c2ccc(O)cc2O)oc2cc(O)cc(O)c12` [Morin hydrate], the “% HDAC activity, Class I HDACs, 1” value in test [1] (setting [11]) came to 62.3%. In addition, the “% HDAC activity, Class I HDACs, 3” value in test [2] (setting [11]) was determined as 56.0%. Besides, the “% HDAC activity, Class IIa HDACs, 9” value in [8] (setting [11]) is reported as 56.1%. The “% HDAC activity, Class IIa HDACs, 5” value in test [9] (setting [11]) is 56.7%. Moreover, the “% HDAC activity, Class I HDACs, 8” value in [4] (setting [11]) is reported as 49.3%. The “% HDAC activity, Class I HDACs, 2” value in test [5] (setting [11]) was found to be 43.3%. In addition, the “% HDAC activity, Class IIa HDACs, 7” value in test [6] is recorded as “-”.

`COc1ccc2cc3[n+](cc2c1OC)CCc1cc2c(cc1-3)OCO2` [Berberine HCl, berberine hydrochloride]: the remaining activity at 50 µM in test [1] came out at 50.5%; in test [2], 48.3%; in test [3], 45%; in test [4], 46.8%; in test [5] it was 70.3%; in test [7], 60.9%.

Consider `O=C(O)/C=C/c1ccc(O)c(O)c1` [Caffeic acid], for which, in test [6], the “% HDAC activity, Class IIa HDACs, 7” value is given as “-”.

`O=c1c(O)c(-c2cc(O)c(O)c(O)c2)oc2cc(O)cc(O)c12` [Myricetin]: the remaining activity at 50 µM in test [1] came to 68%; in [2], 59.9%; in test [8] it was 77%; in test [9] it was 65.1%; in test [3] it was 63.4%; in test [4] it was 60.2%. For the same compound, in test [10], the “catalytic HDAC activity across class I, IIa and IIb substrates, effect in words” value is “pan-HDAC inhibition”. Further, the “% HDAC activity, Class IIa HDACs, 7” value in test [6] was “-”.

For `O=c1c(O)c(-c2ccc(O)cc2)oc2cc(O)cc(O)c12` [Kaempferol], the remaining activity at 50 µM in [1] amounted to 72.8%; in test [2], 66.9%; in test [8], 70.6%; in [9], 73.5%; in test [3], 71.6%; in test [4] it was 68.7%. Besides, the remaining activity at 50 µM in test [5] was found to be 71.7%. Besides, the “% HDAC activity, Class IIa HDACs, 7” value in test [6] is given as “-”.

In the case of `O=C(O)[C@H]1O[C@@H](Oc2cc3oc(-c4ccccc4)cc(=O)c3c(O)c2O)[C@H](O)[C@@H](O)[C@@H]1O` [Baicalin], the remaining activity at 50 µM in test [1] was 89%; in test [2], 81.7%; in test [8], 91.5%; in [9], 81.8%; in [3], 84.7%; in [4], 78.3%. The remaining activity at 50 µM was determined as 72.9% in test [5] and 86.2% in [7]. Moreover, the “% HDAC activity, Class IIa HDACs, 7” value in test [6] was “-”.

In the case of `O=c1cc(-c2ccccc2)oc2cc(O)c(O)c(O)c12` [Baicalein], the remaining activity at 50 µM in [2] was found to be 59.2%; in test [8], 66.1%; in test [9], 76.6%. For the same compound, the “% HDAC activity, Class IIa HDACs, 7” value in [6] is recorded as “-”.

Turning to `O=C1c2c(O)cc(O)cc2O[C@H](c2cc(O)c(O)c(O)c2)[C@H]1O` [Dihydromyricetin], the remaining activity at 50 µM is 90% in [1]; 82.5% in test [2]; 92.5% in test [8]; 73.4% in test [9]; 86.3% in test [3]; 81.9% in test [4]. For the same compound, the remaining activity at 50 µM in test [5] is 73.9%; in test [6] (2 h, read-out: % HDAC activity, Class IIa HDACs, 7), 94%.
